Results on two compounds are retold here after ChEMBL document CHEMBL4400528, “Discovery and Optimization of Selective and in Vivo Active Inhibitors of the Lysophosphatidylserine Lipase α/β-Hydrolase Domain-Containing 12 (ABHD12)” (J Med Chem, 2019).

Molecules are shown by their SMILES. Calls of active or inactive are those of the source. The calls are words filed in the database; no cut-off is given here.

A word on the IC50: it is the concentration at which inhibition is half-maximal.

Series [1] can be described thus: Toxicity in mouse at 30 mg/kg, po. Particulars: in vivo. The class given is organism-based.
Series [2] in a line: Drug level in mouse peripheral regions at 30 mg/kg, ip. The class given is ADME, organism-based. Particulars: in vivo, read-out: Drug uptake.
A short description of series [3]: Drug level in mouse brain at 30 mg/kg, ip. The class given is ADME, organism-based. Particulars: in vivo, read-out: Drug uptake.
Series [4] addresses T1, Lysophosphatidylserine lipase ABHD12 (Homo sapiens) (UniProt Q8N2K0).
T1 sequence (whole entry): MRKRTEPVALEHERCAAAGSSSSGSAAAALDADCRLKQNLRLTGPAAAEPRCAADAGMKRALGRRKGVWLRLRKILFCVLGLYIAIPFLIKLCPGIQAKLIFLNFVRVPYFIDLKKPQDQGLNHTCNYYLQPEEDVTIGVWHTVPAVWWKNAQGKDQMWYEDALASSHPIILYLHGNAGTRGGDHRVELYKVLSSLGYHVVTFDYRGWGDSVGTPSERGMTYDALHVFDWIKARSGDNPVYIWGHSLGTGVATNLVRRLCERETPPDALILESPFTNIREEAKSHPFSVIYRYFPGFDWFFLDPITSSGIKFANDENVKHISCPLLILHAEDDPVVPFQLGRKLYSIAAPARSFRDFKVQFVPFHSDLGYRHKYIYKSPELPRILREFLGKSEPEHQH
As to the kind of experiment: Inhibition of ABHD12 in PMA-differentiated human THP1 cells assessed as increase in CCL4 production treated simultaneously with IFN-gamma/LPS for 24 hrs and measured 6 to 24 hrs after stimulation. A digest of the protocol: (§1)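 THP-1 cells grown in RPMI/10% FBS/0.05 mM 2-mercaptoethanol, plated 2.5×10^6 per well. Treated 24 h with 150 ng/mL PMA, washed, rested 24 h. Polarized to M1 with 20 ng/mL IFN-γ plus 10 pg/mL LPS for 24 h. Compound or DMSO (test 0.1–1 μM) present at every step. Media sampled 6 and 24 h after stimulation; cytokines by MSD V-Plex. Mean ± SEM, four biological experiments.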

The target in series [5] is T2, Lysophosphatidylserine lipase ABHD12 (Mus musculus, UniProt Q99LR1).
T2 sequence (Q99LR1 whole entry): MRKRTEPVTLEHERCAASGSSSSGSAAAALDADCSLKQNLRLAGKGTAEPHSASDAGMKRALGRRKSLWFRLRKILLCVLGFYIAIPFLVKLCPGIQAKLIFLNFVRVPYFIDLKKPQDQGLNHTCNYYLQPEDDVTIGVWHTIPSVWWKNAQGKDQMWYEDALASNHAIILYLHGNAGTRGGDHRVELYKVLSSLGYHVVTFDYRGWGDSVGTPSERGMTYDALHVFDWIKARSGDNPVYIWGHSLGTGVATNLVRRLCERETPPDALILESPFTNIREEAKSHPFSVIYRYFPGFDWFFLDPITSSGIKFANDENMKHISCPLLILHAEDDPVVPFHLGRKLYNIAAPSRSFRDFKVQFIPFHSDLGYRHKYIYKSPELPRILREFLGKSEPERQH
Briefly: Inhibition of JJH350 binding to ABHD12 in mouse brain membrane proteome incubated for 20 mins by CuAAC fluorescence dependent gel-based competitive ABPP assay. The class given is cell membranes. In outline: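 Brain membrane fraction (1 mg/mL; DPBS homogenate, 16,000 x g pellet) treated with inhibitor for 20 min at room temperature. JJH350 (2 μM) added for 45 min at 37 °C, then CuAAC with rhodamine-PEG3-azide, CuSO4, TBTA and TCEP for 1 h at room temperature. Run on 10% SDS-PAGE and read by in-gel fluorescence. ABHD12 band normalized to control-treated sample (100%); IC50 from log dose-response fit.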

The target in series [6] is T1, Lysophosphatidylserine lipase ABHD12 (Homo sapiens). As to the kind of experiment: Inhibition of ABHD12 in PMA-differentiated human THP1 cells assessed as increase in TNF-alpha production treated simultaneously with IFN-gamma/LPS for 24 hrs and measured 6 to 24 hrs after stimulation. A digest of the protocol: as §1
In another series the test system is THP-1. As to the kind of experiment: Cytotoxicity against human THP1 cells assessed as effect on cell viability at 1 uM after 72 hrs by CellTiter-Glo assay. Particulars: thp-1, 72 h. In kind it is cell-based. In outline:
(§2)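 Cells seeded at 3,000 per well and left 24 h. Compounds then added at 0.1–10 μM final and incubated 72 h. Viability read by CellTiter-Glo luminescence and normalized to vehicle-treated controls.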

The nature of series [7]: Toxicity in mouse at 30 mg/kg, ip. The class given is organism-based. As to conditions: in vivo.
Another series concerns T98G. Briefly: Cytotoxicity against human T98G cells assessed as effect on cell viability at 1 uM after 72 hrs by CellTiter-Glo assay. The class given is cell-based. In outline:
as §2
(In ATP-based viability assays light output follows the ATP content of the culture.)

Series [8] addresses T1, Lysophosphatidylserine lipase ABHD12 (Homo sapiens). Briefly: Inhibition of ABHD12 in PMA-differentiated human THP1 cells assessed as increase in CCL3 production treated simultaneously with IFN-gamma/LPS for 24 hrs and measured 6 to 24 hrs after stimulation. In outline:
as §1

The next series has as its system MDA-MB-231. Briefly: Cytotoxicity against human MDA-MB-231 cells assessed as effect on cell viability at 1 uM after 72 hrs by CellTiter-Glo assay. In kind it is cell-based. Particulars: mda-mb-231, 72 h. In outline:
as §2

In a further series the test system is HT-1080. As to the kind of experiment: Cytotoxicity against human HT1080 cells assessed as effect on cell viability at 1 uM after 72 hrs by CellTiter-Glo assay. As to conditions: ht-1080, 72 h. In kind it is cell-based. In outline: as §2
A short description of series [9]: Drug level in mouse brain at 30 mg/kg, po. The class given is ADME, organism-based. Particulars: in vivo, read-out: Drug uptake.
Series [10] is described as follows: Drug level in mouse peripheral regions at 30 mg/kg, po. Particulars: in vivo, read-out: Drug uptake. The class given is ADME, organism-based.
Series [11] addresses T1, Lysophosphatidylserine lipase ABHD12 (Homo sapiens). As to the kind of experiment: Inhibition of ABHD12 in PMA-differentiated human THP1 cells assessed as increase in IL-1beta production treated simultaneously with IFN-gamma/LPS for 24 hrs and measured 6 to 24 hrs after stimulation. In outline:
as §1

For series [12], the target named is T2, Lysophosphatidylserine lipase ABHD12. Briefly: Inhibition of FP-Rh probe binding to ABHD12 in mouse brain membrane proteome incubated for 45 mins by CuAAC fluorescence dependent gel-based competitive ABPP assay. In kind it is cell membranes. In outline:
(§3)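 Mouse brain membrane proteome (1 mg/mL) preincubated with inhibitor for 45 min at 37 °C. Labelled with FP-Rh (1 μM) or JJH350 (2 μM) for 45 min at 37 °C. JJH350 samples were clicked to Rh-N3 (25 μM) by CuAAC for 60 min at room temperature. Read by 10% SDS-PAGE and in-gel fluorescence scanning. Band intensity taken relative to control (100%), and IC50 from log(inhibitor) vs normalized response.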

In series [13] the target is T3, Monoacylglycerol lipase ABHD6 (Mus musculus) (UniProt Q8R2Y0).
T3 sequence (whole entry): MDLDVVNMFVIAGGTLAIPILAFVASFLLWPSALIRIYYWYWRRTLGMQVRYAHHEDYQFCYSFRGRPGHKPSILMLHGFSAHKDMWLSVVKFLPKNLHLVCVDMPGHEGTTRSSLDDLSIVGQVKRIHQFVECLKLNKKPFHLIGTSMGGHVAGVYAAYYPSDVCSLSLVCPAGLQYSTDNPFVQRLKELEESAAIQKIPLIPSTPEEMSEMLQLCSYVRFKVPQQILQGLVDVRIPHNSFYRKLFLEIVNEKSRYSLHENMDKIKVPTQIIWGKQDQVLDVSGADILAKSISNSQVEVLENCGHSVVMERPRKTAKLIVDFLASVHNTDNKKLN
As to the kind of experiment: Binding affinity to ABHD6 in mouse brain membrane proteome at 0.016 to 10 uM incubated for 45 mins by CuAAC fluorescence dependent gel-based competitive ABPP assay. The class given is cell membranes. In outline: as §3

Series [14] concerns the target T4, Lysophosphatidylserine lipase ABHD12 (Mus musculus) (UniProt Q99LR1).
T4 sequence (whole entry): T2 sequence (Q99LR1 whole entry)
Briefly: Binding affinity to ABHD12 in mouse brain membrane proteome at 0.016 to 10 uM incubated for 45 mins by CuAAC fluorescence dependent gel-based competitive ABPP assay. The class given is cell membranes. In outline: as §3

Turning to `FC(F)(F)Oc1ccc(Oc2ccnc(N3CCC(NC(=S)Nc4cccnc4)CC3)c2Cl)c(Cl)c1`, the Activity result (in [1]; with THP-1; in series [7]; with T98G; in the series with MDA-MB-231; in the series on HT-1080) was “Non-Toxic” throughout. The concentration in series [2], in series [3], in series [9] and in series [10] was 3 to 9 µM each time. In addition, the inhibition result in series [4], in series [6], in [8] and in [11] was “Dose-dependent effect” each time. The compound also returned an IC50 in series [5] of 11 nM.
In the case of `C#CCOc1ccc(N2CCN(C(=O)ON3C(=O)C4CN(C(=O)c5ccc(Oc6ccccc6)cc5)CCN4C3=O)CC2)cc1` (stereo not drawn), the IC50 in series [12] was 400 nM. The result in series [13] and in series [14] was Active.
